Laboratory results published in ChEMBL document CHEMBL3877317, “Quinazolinone derivatives: Synthesis and comparison of inhibitory mechanisms on α-glucosidase” (Bioorg Med Chem, 2017).
Calls of active or inactive are those of the source. The calls are words filed in the database; no cut-off is given here.

Columns and labels:
[1] = Non-competitive inhibition of Saccharomyces cerevisiae alpha-glucosidase type 1 using p-nitro-phenyl-alpha-D-glucopyranoside as substrate preincubated for 10 mins followed by substrate addition measured after 5 mins every 10 secs by Lineweaver-Burk plot analysis
Summary of the method: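 Same pNPG assay (0.1 M potassium phosphate pH 6.8, A405 every 10 s, ambient temperature), inhibitor 0-24 µM (or 0-16 µM). Inhibition type assigned from Lineweaver-Burk plots. KI taken from the secondary plot.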

Saccharomyces cerevisiae [2] = test: Reversible inhibition of Saccharomyces cerevisiae alpha-glucosidase type 1 at 8 to 24 uM using p-nitro-phenyl-alpha-D-glucopyranoside as substrate preincubated for 10 mins followed by substrate addition measured after 5 mins every 10 secs
[3] = Inhibition of Saccharomyces cerevisiae alpha-glucosidase type 1 using p-nitro-phenyl-alpha-D-glucopyranoside as substrate preincubated for 10 mins followed by substrate addition measured after 5 mins every 10 secs
Summary of the method: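 Enzyme (7 U/mL, 50 µL) with sample at varied concentrations, then 5 mM pNPG (200 µL) in 0.1 M potassium phosphate pH 6.8. A405 read every 10 s at ambient temperature. Relative activity = slope with inhibitor / slope without × 100. Acarbose as positive control.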

Saccharomyces cerevisiae [4] = test: Binding affinity to Saccharomyces cerevisiae alpha-glucosidase type 1 assessed as fluorescence quenching by measuring relative fluorescence intensity at 60 uM by fluorescence spectrophotometric method
Summary of the method: (§1)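 Intrinsic enzyme fluorescence (peak 330 nm) recorded with excitation 280 nm, emission 300-500 nm, 25 °C. Enzyme 0.1 mg/mL in 0.1 mM sodium phosphate buffer; compound series 0-50 µM or 0-60 µM. Relative intensity expressed as F/F0 against enzyme alone.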

Saccharomyces cerevisiae [5] = test: Binding affinity to Saccharomyces cerevisiae alpha-glucosidase type 1 assessed as Stern-Volmer quenching constant at 25 degC by fluorescence spectrophotometric method
Summary of the method: (§2)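 Fluorescence quenching: enzyme (0.1 mg/mL, 50 µL) mixed with sample at varied concentrations in 0.1 mM sodium phosphate buffer, 25 °C. Excitation 280 nm, emission scanned 300-500 nm. F0/F plotted against [Q] and fitted to the Stern-Volmer equation (F0/F = 1 + Kqτ0[Q] = 1 + Ksv[Q]) to give Ksv and Kq.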

Saccharomyces cerevisiae [6] = test: Binding affinity to Saccharomyces cerevisiae alpha-glucosidase type 1 assessed as quenching velocity constant of biomolecular reaction at 25 degC by fluorescence spectrophotometric method; summary of the method: as §2
Saccharomyces cerevisiae [7] = test: Binding affinity to Saccharomyces cerevisiae alpha-glucosidase type 1 at 25 degC by fluorescence spectrophotometric method
Saccharomyces cerevisiae [8] = test: Binding affinity to Saccharomyces cerevisiae alpha-glucosidase type 1 assessed as fluorescence quenching by measuring relative fluorescence intensity at 50 uM by fluorescence spectrophotometric method; summary of the method: as §1

Ki [1] [µM]	inhibition (Saccharomyces cerevisiae [2])	IC50 [3] [µM]	Activity (Saccharomyces cerevisiae [4]) [%]	KSV (Saccharomyces cerevisiae [5])	Kq (Saccharomyces cerevisiae [6])	K (Saccharomyces cerevisiae [7]) [×10⁴ L/mol]	Activity (Saccharomyces cerevisiae [8]) [%]	SMILES
10.6	Active	15.6	69.3	7.26 ×10³ L/mol	7.26 ×10¹¹ L/mol.s	1.25	–	O=c1[nH]c(-c2ccc(Br)cc2)nc2ccccc12
–	–	475	–	–	–	–	–	C[C@H]1O[C@H](O[C@H]2[C@H](O)[C@@H](O)[C@@H](O[C@H]3[C@H](O)[C@@H](O)C(O)O[C@@H]3CO)O[C@@H]2CO)[C@H](O)[C@@H](O)[C@@H]1N[C@H]1C=C(CO)[C@@H](O)[C@H](O)[C@H]1O (stereo partly specified) [ACARBOSE]
9.1	Active	12.5	–	3.1 ×10⁴ L/mol	3.1 ×10¹² L/mol.s	1.78	39.3	O=c1[nH]c(-c2ccc(Cl)cc2)nc2ccccc12
–	–	> 57.2	–	–	–	–	–	Oc1nc(-c2ccc(F)cc2)nc2ccccc12
